Shown are actives, neighbours in structure and some others; about 2.6% of the full set was active somewhere.
LMPTP inh – LMPTP (human) inhibition; P24666; recombinant LMPTP-A, OMFP fluorogenic substrate, fluorescence intensity; inhibition, % at 20 µM; 360,000 compounds, 0.22% hits;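 active = compounds that cut the enzyme signal by at least half of the control window in the single-dose screen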;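 note: plate controls were DMSO wells with enzyme plus substrate for no effect and substrate without enzyme for full effect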
Target sequence (P24666 whole entry, looked up): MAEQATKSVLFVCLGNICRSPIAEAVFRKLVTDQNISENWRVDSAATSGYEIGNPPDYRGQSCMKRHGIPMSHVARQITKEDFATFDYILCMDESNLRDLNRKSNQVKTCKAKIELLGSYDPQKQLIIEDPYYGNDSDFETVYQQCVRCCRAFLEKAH
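material = LMPTP-A | quantity = 0.625 nM enzyme | reagent = OMFP substrate, 400 µM final | buffer or medium = Bis-Tris pH 6.0, DTT, detergent | detection = endpoint fluorescence intensity from OMFP dephosphorylation | dosing = single 20 µM dose | read-out basis = % inhibition relative to no-enzyme and uninhibited control wells | control set = no-enzyme and uninhibited controls | timing = 50 min at room temperature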
Scp-1 inhibitor – Scp-1 (human) phosphatase inhibition; Q9GZU7; Recombinant Scp1, phosphopeptide, malachite green phosphate absorbance; inhibition, % at 20 µM; 340,000 compounds, 0.88% hits; AID 493091;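 active = inhibition above about 50% at 20 µM, limit read from the data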;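 note: plate controls were DMSO wells with enzyme for no effect and wells lacking enzyme for full effect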
Target sequence (Q9GZU7 76-261 limits assumed): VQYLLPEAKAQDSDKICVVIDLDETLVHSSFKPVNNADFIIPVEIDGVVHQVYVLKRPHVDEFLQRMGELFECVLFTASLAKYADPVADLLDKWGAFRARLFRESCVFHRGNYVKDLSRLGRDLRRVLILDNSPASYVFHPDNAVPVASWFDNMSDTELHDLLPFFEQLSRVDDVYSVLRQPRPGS
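Test system – truncated SCP-1 phosphatase (76-261aa) · Reagent – Phosphorylated 17-residue peptide substrate · Incubation – 45 min room-temperature reaction, 5 min colour, 30 min stabiliser · Detection – colorimetric phosphate reagent with accelerator and stabiliser, absorbance at 630 nm · Measure – % inhibition at 20 µM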
NadD inh – NadD (S. aureus) enzyme inhibition | 360,000 compounds, 0.78% hits | inhibition, % at 20 µM | purified NadD enzyme, colorimetric absorbance read-out; in the data active = inhibition above about 26%
STEP inh – inhibitors of human striatal-enriched phosphatase STEP; recombinant STEP, OMFP fluorogenic substrate, fluorescence; P54829; 360,000 compounds, 0.25% hits; inhibition, % at 20 µM;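 active = inhibition at 20 µM, scaled per plate between control wells, above about 37%, limit read from the data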;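 note: 0% = DMSO with enzyme and substrate and 100% = substrate only without enzyme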
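Assay system: isolated STEP enzyme / Timing: 20 min at room temperature, dark / Doses: 20 µM, 1% DMSO / Technique: fluorescence intensity, excitation 480 nm, emission 540 nm / Reagent: fluorogenic phosphatase substrate OMFP at 25 µM final / Measure: percent inhibition scaled to no-enzyme and uninhibited-enzyme controls, plate-pattern corrected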
rCAG binder – r(CAG) repeat RNA binding. TO-PRO-1 dye displacement fluorescence. inhibition, % at 3 µM. 370,000 compounds, 1.3% hits;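 active = inhibition above the plate cutoff, the mean of all test compounds on that plate plus 3 SD, cut at about 35% in these data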;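 note: 0% = DMSO alone and 100% = 100 µM mitoxantrone as full dye displacement; higher means more dye released from RNA so lower well fluorescence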
rCAG binder conf – r(CAG) RNA repeat binding, confirmation | 4,300 compounds, 70% hits | shares compounds with rCAG binder | inhibition, % at 3 µM | AID 652065 | TO-PRO-1 dye displacement fluorescence;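 active = inhibition above a per-plate cutoff, the mean inhibition of sample wells plus 3 SD, cut at about 35% in these data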;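 note: loss of TO-PRO-1 fluorescence as compound displaces dye from 1x1 AA loop RNA; 0% = DMSO only wells and 100% = 100 µM mitoxantrone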
dCAG dye counter – disrupts DNA CAG TO-PRO-1 complex, flagging rCAG hits | shares compounds with rCAG binder | d(CAG) DNA oligo TO-PRO-1 dye displacement, fluorescence | inhibition, % at 3 µM | 4,300 compounds, 94% hits | AID 652068;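 active = inhibition above its plate's cutoff, the mean test-well inhibition plus 3 SD, cut at about 4.8% in these data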;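 note: 0% = DNA dye mix with DMSO and 100% = 100 µM mitoxantrone; hits displace the dye from DNA and so lower well fluorescence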
Numbers without * were called inactive; . = no result given.

SMILES	LMPTP inh	Scp-1 inhibitor	NadD inh	STEP inh	rCAG binder	rCAG binder conf	dCAG dye counter
CCc1c(C)sc(NC(=O)c2cc(-c3ccco3)on2)c1C#N	-2	-3	0	1	40*	28	6.5*
COCCCNC(=O)C[C@H]1C[C@@]2(C(=O)OC)C(=C[C@H](C(C)C)O[C@@H]2C2CC2)N(Cc2ccc3c(c2)OCO3)C1=O	.	.	.	.	0	.	.
CCCC[C@@H]1C=C(C(=O)O)[C@H](c2ccc(Cl)c(Cl)c2)N1S(=O)(=O)c1ccc(C)cc1	1	8	4	3	80*	69*	34*
Cc1cc2cc(CNC(=S)Nc3ccc(OC(F)F)cc3)ccc2[nH]1	1	-6	-1	0	22	.	.
O=C(NCc1ccon1)c1ccc(OC2CCN(CCc3ccccc3)CC2)cc1	1	1	-4	-2	-9	.	.
O=C(c1c(O)cc(O)cc1O)C1c2c(cc(O)c3c2O[C@H](c2ccc(O)cc2)[C@@H](O)C3)OC1c1ccc(O)cc1 (some centres undefined)	2	-9	2	-3	37*	45*	16*
COC(=O)[C@@]12CCCCC3=C1N(CCC3)C(=O)[C@H]2CC(=O)N1CCC(c2ccccc2)CC1	.	.	.	.	4	.	.
CCOc1ccccc1C=C1SC(=S)N(CC)C1=O	2	-10	4	2	2	.	.
N#C/C(=C\c1ccccc1OCc1ccc(C(=O)O)cc1)C(=O)Nc1ccc(O)cc1	-1	-13	2	-4	44*	34	10*
C=C1CN(CC(=O)OC)S(=O)(=O)c2ccccc21	0	-1	-1	-5	6	.	.
CN(CCO)C1CN(Cc2cn(Cc3ccccc3C(F)(F)F)nn2)S(=O)(=O)C1 (centres undefined)	.	.	.	.	4	.	.
O=C(O)c1cc(OCc2ccccc2)cc(OCc2ccccc2)c1	1	-16	3	-1	43*	40*	8.0*
O=C(Nc1ccc(F)cc1)OCc1cn(Cc2cc(F)cc(F)c2)nn1	.	.	.	.	1	.	.
O=S1(=O)CC2c3ccccc3CN2CN1CCc1ccccc1 (centres undefined)	.	.	.	.	4	.	.
O=C(CN(c1cccc(Br)c1)S(=O)(=O)c1ccccc1)N/N=C/c1cc([N+](=O)[O-])ccc1O	6	-12	47*	0	77*	89*	62*
Cc1noc(NS(=O)(=O)c2ccc(NC(=O)C(CC(C)C)N3C(=O)c4ccccc4C3=O)cc2)c1C (centres undefined)	-1	-16	6	-3	63*	45*	15*
C/C(CC(=O)NCc1ccco1)=N\NC(=O)Cc1ccc(-c2ccccc2)cc1	0	-5	-3	1	3	.	.
CCOc1ccc(-n2c(=S)sc3c(=O)n(-c4ccccc4)c(SCC(=O)O)nc32)cc1	2	0	-3	-1	39*	26	5.7*
CC(C)c1cc(C(C)C)c(S(=O)(=O)N2CCCC(C(=O)N3CCN(Cc4ccccc4)CC3)C2)c(C(C)C)c1 (centres undefined)	.	.	.	.	7	.	.
COc1cccc(NC(=O)Nc2nnc(CC(=O)Nc3ccccc3)s2)c1	1	-4	4	-3	43*	32	21*
CCOC(=O)[C@@]12CN(C(=O)OC(C)(C)C)CC=C1N(Cc1ccc(OC)cc1)C(=O)[C@H]2CC(=O)N1CCN(C(=O)C2CC2)CC1	.	.	.	.	0	.	.
CCOC(=O)c1csc(NC(=O)Nc2cccc(Cl)c2)n1	29	-2	2	0	59*	50*	28*
COc1cc(C(=O)Nc2c(C(=O)O)[nH]c3ccc(C)cc23)cc(OC)c1OC	1	-4	-1	-1	54*	27	5.3*
COc1ccc(C(=O)NC(=S)Nc2ccc(S(=O)(=O)Nc3cc(C)on3)cc2)cc1OC	-1	-7	-4	0	35*	36*	6.5*
O=C(/C=C/c1ccc(Br)cc1)Nc1ccc(S(=O)(=O)Nc2ncccn2)cc1	1	2	3	-1	38*	24	5.9*
SMILES	LMPTP inh	Scp-1 inhibitor	NadD inh	STEP inh	rCAG binder	rCAG binder conf	dCAG dye counter
O=C(CSc1cn[nH]n1)Nc1cccc(C(=O)O)c1	-1	2	3	-1	2	.	.
COc1cccc(/C=C(/C#N)c2ccc(F)cc2)c1OCc1cccc(C(=O)O)c1	1	16	-3	0	51*	49*	15*
O=S(=O)(c1ccc(Cl)s1)N1CCC(c2nc3ccccc3o2)CC1	.	.	.	.	4	.	.
O=S1(=O)c2ccc(Br)cc2OC[C@H](Cc2ccccc2)N1Cc1cn(CCC2OCCO2)nn1	.	.	.	.	3	.	.
CCCOc1ccc(C(CC(=O)O)NC(=O)c2sc3ccccc3c2Cl)cc1 (centres undefined)	0	-3	4	-1	53*	42*	9.9*
O=C(O)c1ccc(NC(=O)c2ccc(Cl)cc2)c(NC(=O)c2ccc(Cl)cc2)c1	0	-6	0	0	71*	59*	23*
COCCCN1C(=O)[C@H](CC(=O)N2CCN(C(=O)c3ccco3)CC2)[C@]2(C(=O)OC)CCCCC=C12	.	.	.	.	3	.	.
O=C(CCc1ccccc1)Nc1cc(NC(=O)CCc2ccccc2)cc(C(=O)O)c1	-1	-1	-1	-3	40*	27	4
CCOC(=O)[C@@]12CCCC3=C1N(CCC3)C(=O)[C@H]2CC(=O)NCCCCc1ccccc1	.	.	.	.	-3	.	.
COc1ccc(CNS(=O)(=O)/C=C/c2ccc(F)cc2CNC(=O)OC(C)(C)C)cc1	.	.	.	.	2	.	.
O=C(Cc1csc(NC(=O)Nc2ccc(Cl)cc2)n1)NC1CCCC1	0	1	3	2	40*	16	15*
O=C(Nc1ccccc1C(=O)O)c1cccc(F)c1	-2	-9	-1	-3	0	.	.
Cc1ccc2c(C)c(C(=O)Nc3ccc(S(=O)(=O)Nc4onc(C)c4C)cc3)oc2c1	-1	-9	2	2	79*	74*	40*
COc1ccc(CN2C(=O)N3Cc4ccccc4C3CS2(=O)=O)cc1 (centres undefined)	.	.	.	.	4	.	.
O=C1NN(c2cccc(Br)c2)C(=O)/C1=C\c1ccccc1	2	-6	16	9	77*	39*	11*
Cc1ccccc1S(=O)(=O)NC(=O)C1(C)CCN1C(=O)CCc1ccc(Cl)cc1Cl (centres undefined)	-2	.	-7	2	44*	33	6.1*
Cc1ccc2nc(-c3ccc(NC(=O)CSc4nnc(Cc5cccs5)n4C)cc3)sc2c1	.	.	.	.	9	.	.
O=C1CSc2ccc(C(=O)N3CCCC(C(=O)N4CCCCC4)C3)cc2N1 (centres undefined)	.	.	.	.	1	.	.
